# Laboratory results taken from ChEMBL document CHEMBL3272061, “Experiments of synthesis of dl-camptothecin. 4. Synthesis and antileukemic activity of dl-camptothecin analogues” (J Med Chem, 1976).
# The source made the active and inactive calls. The rule behind the calls is not given here.
# What was measured:
# L1210 [1] = test: Antileukemic activity against mouse L1210 cells allografted in BDF1 mouse assessed as increase in life span of host at 20.8 umol/kg, ip relative to control; assay type: functional
# Method in brief: (§1)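 BDF1 mice, 5 weeks old, were inoculated ip with 5×10^5 L1210 cells; test groups had 4 males and 4 females, controls 5 males and 5 females. A single ip dose was given on the day after inoculation, as a suspension in vehicle for the insoluble compounds. Read-out was increase in life span over controls, with survivors past 30 days counted as 30 days.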
# L1210 [2] = test: Antileukemic activity against mouse L1210 cells allografted in BDF1 mouse assessed as increase in life span of host at 52.1 umol/kg, ip relative to control; assay type: functional; method in brief: as §1
# L1210 [3] = test: Antileukemic activity against mouse L1210 cells allografted in BDF1 mouse assessed as host survival at 20.8 umol/kg, ip after 30 days; assay type: functional, organism-based
# Method in brief: (§2)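 BDF1 mice, 5 weeks old, were inoculated ip with 5×10^5 L1210 cells in 0.1 ml saline. Test groups were 4 male and 4 female mice; controls were 5 male and 5 female. Insoluble compounds were suspended in vehicle. Dosing was ip, either once on the day after inoculation or daily for 5 days. Read-out was increase in life span over controls. Mice alive beyond 30 days were counted as 30 days and scored as survivors.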
# Mus musculus = species on record: Mus musculus; test: Toxicity in mouse L1210 cells allografted BDF1 mouse; assay type: organism-based
# [4] = Solubility of the compound; assay type: physicochemical
# L1210 [5] = test: Antileukemic activity against mouse L1210 cells allografted in BDF1 mouse assessed as increase in life span of host at 1 umol/kg, ip qd for 5 days relative to control; assay type: functional; settings: 120 h; method in brief: as §2
# L1210 [6] = test: Antileukemic activity against mouse L1210 cells allografted in BDF1 mouse assessed as increase in life span of host at 5 umol/kg, ip qd for 5 days relative to control; assay type: functional; settings: 120 h
# Method in brief: (§3)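 BDF1 mice, 5 weeks old, were inoculated ip with 5×10^5 L1210 cells; test groups had 4 males and 4 females, controls 5 males and 5 females. Dosing was ip, five times over the 5 days after inoculation, as a suspension in vehicle for the insoluble compounds. Read-out was increase in life span over controls.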
# L1210 [7] = test: Antileukemic activity against mouse L1210 cells allografted in BDF1 mouse assessed as increase in life span of host at 12.5 umol/kg, ip qd for 5 days relative to control; assay type: functional; settings: 120 h; method in brief: as §2
# L1210 [8] = test: Antileukemic activity against mouse L1210 cells allografted in BDF1 mouse assessed as increase in life span of host at 25 umol/kg, ip qd for 5 days relative to control; assay type: functional; settings: 120 h; method in brief: as §3
# L1210 [9] = test: Antileukemic activity against mouse L1210 cells allografted in BDF1 mouse assessed as increase in life span of host at 1 umol/kg, sc qd for 5 days relative to control; assay type: functional; settings: 120 h
# L1210 [10] = test: Antileukemic activity against mouse L1210 cells allografted in BDF1 mouse assessed as increase in life span of host at 5 umol/kg, sc qd for 5 days relative to control; assay type: functional; settings: 120 h
# L1210 [11] = test: Antileukemic activity against mouse L1210 cells allografted in BDF1 mouse assessed as increase in life span of host at 25 umol/kg, sc qd for 5 days relative to control; assay type: functional; settings: 120 h
# L1210 [12] = test: Antileukemic activity against mouse L1210 cells allografted in BDF1 mouse assessed as increase in life span of host at 5 umol/kg, po qd for 5 days relative to control; assay type: functional; settings: 120 h
# L1210 [13] = test: Antileukemic activity against mouse L1210 cells allografted in BDF1 mouse assessed as increase in life span of host at 12.5 umol/kg, po qd for 5 days relative to control; assay type: functional; settings: 120 h
# L1210 [14] = test: Antileukemic activity against mouse L1210 cells allografted in BDF1 mouse assessed as increase in life span of host at 25 umol/kg, po qd for 4 days relative to control; assay type: functional; settings: 96 h
# L1210 [15] = test: Antileukemic activity against mouse L1210 cells allografted in BDF1 mouse assessed as increase in life span of host at 278 umol/kg, ip relative to control; assay type: functional; method in brief: as §1
# L1210 [16] = test: Antileukemic activity against mouse L1210 cells allografted in BDF1 mouse assessed as increase in life span of host at 1.11 umol/kg, ip qd for 5 days relative to control; assay type: functional; settings: 120 h; method in brief: as §2
# L1210 [17] = test: Antileukemic activity against mouse L1210 cells allografted in BDF1 mouse assessed as increase in life span of host at 5.56 umol/kg, ip qd for 5 days relative to control; assay type: functional; settings: 120 h; method in brief: as §3
# L1210 [18] = test: Antileukemic activity against mouse L1210 cells allografted in BDF1 mouse assessed as increase in life span of host at 13.8 umol/kg, ip qd for 5 days relative to control; assay type: functional; settings: 120 h; method in brief: as §2
# L1210 [19] = test: Antileukemic activity against mouse L1210 cells allografted in BDF1 mouse assessed as increase in life span of host at 27.8 umol/kg, ip qd for 5 days relative to control; assay type: functional; settings: 120 h; method in brief: as §3
# L1210 [20] = test: Antileukemic activity against mouse L1210 cells allografted in BDF1 mouse assessed as increase in life span of host at 1.11 umol/kg, sc qd for 5 days relative to control; assay type: functional; settings: 120 h
# L1210 [21] = test: Antileukemic activity against mouse L1210 cells allografted in BDF1 mouse assessed as increase in life span of host at 5.56 umol/kg, sc qd for 5 days relative to control; assay type: functional; settings: 120 h
# L1210 [22] = test: Antileukemic activity against mouse L1210 cells allografted in BDF1 mouse assessed as increase in life span of host at 13.8 umol/kg, sc qd for 5 days relative to control; assay type: functional; settings: 120 h
# L1210 [23] = test: Antileukemic activity against mouse L1210 cells allografted in BDF1 mouse assessed as increase in life span of host at 27.8 umol/kg, sc qd for 5 days relative to control; assay type: functional; settings: 120 h
# L1210 [24] = test: Antileukemic activity against mouse L1210 cells allografted in BDF1 mouse assessed as increase in life span of host at 5.56 umol/kg, po qd for 4 days relative to control; assay type: functional; settings: 96 h
# L1210 [25] = test: Antileukemic activity against mouse L1210 cells allografted in BDF1 mouse assessed as increase in life span of host at 13.8 umol/kg, po qd for 4 days relative to control; assay type: functional; settings: 96 h
# L1210 [26] = test: Antileukemic activity against mouse L1210 cells allografted in BDF1 mouse assessed as increase in life span of host at 27.8 umol/kg, po qd for 4 days relative to control; assay type: functional; settings: 96 h
# L1210 [27] = test: Antileukemic activity against mouse L1210 cells allografted in BDF1 mouse assessed as increase in life span of host at 5.56 umol/kg, ip relative to control; assay type: functional; method in brief: as §1
# L1210 [28] = test: Antileukemic activity against mouse L1210 cells allografted in BDF1 mouse assessed as increase in life span of host at 27.8 umol/kg, ip relative to control; assay type: functional; method in brief: as §1
# L1210 [29] = test: Antileukemic activity against mouse L1210 cells allografted in BDF1 mouse assessed as increase in life span of host at 69.4 umol/kg, ip relative to control; assay type: functional; method in brief: as §1
# L1210 [30] = test: Antileukemic activity against mouse L1210 cells allografted in BDF1 mouse assessed as increase in life span of host at 139 umol/kg, ip relative to control; assay type: functional; method in brief: as §2
# L1210 [31] = test: Antileukemic activity against mouse L1210 cells allografted in BDF1 mouse assessed as increase in life span of host at 5.21 umol/kg, ip relative to control; assay type: functional; method in brief: as §1
# L1210 [32] = test: Antileukemic activity against mouse L1210 cells allografted in BDF1 mouse assessed as increase in life span of host at 24.4 umol/kg, ip relative to control; assay type: functional; method in brief: as §1
# L1210 [33] = test: Antileukemic activity against mouse L1210 cells allografted in BDF1 mouse assessed as increase in life span of host at 61 umol/kg, ip relative to control; assay type: functional; method in brief: as §1
# L1210 [34] = test: Antileukemic activity against mouse L1210 cells allografted in BDF1 mouse assessed as increase in life span of host at 45.7 umol/kg, ip relative to control; assay type: functional; method in brief: as §1
# L1210 [35] = test: Antileukemic activity against mouse L1210 cells allografted in BDF1 mouse assessed as host survival at 61 umol/kg, ip after 30 days; assay type: functional, organism-based; method in brief: as §2
# L1210 [36] = test: Antileukemic activity against mouse L1210 cells allografted in BDF1 mouse assessed as host survival at 45.7 umol/kg, ip after 30 days; assay type: functional, organism-based; method in brief: as §2
# L1210 [37] = test: Antileukemic activity against mouse L1210 cells allografted in BDF1 mouse assessed as increase in life span of host at 22.8 umol/kg, ip relative to control; assay type: functional; method in brief: as §1
# L1210 [38] = test: Antileukemic activity against mouse L1210 cells allografted in BDF1 mouse assessed as increase in life span of host at 57.1 umol/kg, ip relative to control; assay type: functional; method in brief: as §1
# L1210 [39] = test: Antileukemic activity against mouse L1210 cells allografted in BDF1 mouse assessed as increase in life span of host at 4.17 umol/kg, ip relative to control; assay type: functional; method in brief: as §1
# L1210 [40] = test: Antileukemic activity against mouse L1210 cells allografted in BDF1 mouse assessed as host survival at 22.8 umol/kg, ip after 30 days; assay type: functional, organism-based; method in brief: as §2
# L1210 [41] = test: Antileukemic activity against mouse L1210 cells allografted in BDF1 mouse assessed as host survival at 57.1 umol/kg, ip after 30 days; assay type: functional, organism-based; method in brief: as §2
# L1210 [42] = test: Antileukemic activity against mouse L1210 cells allografted in BDF1 mouse assessed as host survival at 4.17 umol/kg, ip after 30 days; assay type: functional, organism-based; method in brief: as §2
smiles,measurement,setting,value
CCOCc1c(C(O)(CC(=O)OCC)C(=O)OCC)cc2n(c1=O)Cc1cc3ccccc3nc1-2 (stereo not drawn),ILS at 20.8 µmol/kg,L1210 [1],55%
same,ILS at 52.1 µmol/kg,L1210 [2],> 170%
same,Activity,L1210 [3],inactive
same,Activity,Mus musculus,Toxic
same,solubility,[4],Insoluble
C=CCC1(O)C(=O)OCc2c1cc1n(c2=O)Cc2cc3ccccc3nc2-1 (stereo not drawn),ILS at 1 µmol/kg,L1210 [5],-2%
same,ILS at 5 µmol/kg,L1210 [6],13%
same,ILS at 12.5 µmol/kg,L1210 [7],58%
same,ILS at 25 µmol/kg,L1210 [8],> 118%
same,ILS at 1 µmol/kg,L1210 [9],-2%
same,ILS at 5 µmol/kg,L1210 [10],9%
same,ILS at 25 µmol/kg,L1210 [11],72%
same,ILS at 5 µmol/kg,L1210 [12],12%
same,ILS at 12.5 µmol/kg,L1210 [13],40%
same,ILS at 25 µmol/kg,L1210 [14],21%
C=CCC1(O)C(=O)OCc2c1cc1n(c2=O)Cc2cc3ccccc3nc2-1 (racemic),Activity,Mus musculus,Toxic
same,solubility,[4],Insoluble
same,ILS at 278 µmol/kg,L1210 [15],-43%
same,ILS at 1.11 µmol/kg,L1210 [16],14%
same,ILS at 5.56 µmol/kg,L1210 [17],42%
same,ILS at 13.8 µmol/kg,L1210 [18],> 105%
same,ILS at 27.8 µmol/kg,L1210 [19],-13%
same,ILS at 1.11 µmol/kg,L1210 [20],-1%
same,ILS at 5.56 µmol/kg,L1210 [21],4%
same,ILS at 13.8 µmol/kg,L1210 [22],26%
same,ILS at 27.8 µmol/kg,L1210 [23],51%
same,ILS at 5.56 µmol/kg,L1210 [24],3%
same,ILS at 13.8 µmol/kg,L1210 [25],-1%
same,ILS at 27.8 µmol/kg,L1210 [26],-1%
same,ILS at 5.56 µmol/kg,L1210 [27],16%
same,ILS at 27.8 µmol/kg,L1210 [28],84%
same,ILS at 69.4 µmol/kg,L1210 [29],> 155%
same,ILS at 139 µmol/kg,L1210 [30],> 60%
same,ILS at 5.21 µmol/kg,L1210 [31],-5%
O=C1OCc2c(cc3n(c2=O)Cc2cc4ccccc4nc2-3)C1(O)Cc1ccccc1 (racemic),ILS at 24.4 µmol/kg,L1210 [32],> 171%
same,ILS at 61 µmol/kg,L1210 [33],-34%
same,ILS at 45.7 µmol/kg,L1210 [34],12%
same,Activity,L1210 [35],inactive
same,Activity,L1210 [36],inactive
same,Activity,Mus musculus,Toxic
same,solubility,[4],Insoluble
O=C(CC1(O)C(=O)OCc2c1cc1n(c2=O)Cc2cc3ccccc3nc2-1)c1ccccc1 (racemic),ILS at 22.8 µmol/kg,L1210 [37],10%
same,ILS at 57.1 µmol/kg,L1210 [38],21%
same,ILS at 4.17 µmol/kg,L1210 [39],26%
same,Activity,L1210 [40],inactive
same,Activity,L1210 [41],inactive
same,Activity,L1210 [42],inactive
same,solubility,[4],Insoluble
